# FID counter: compounds displacing fluorescent DNA intercalator, primary screen, artefact control for HCV NS3 helicase inhibitor project, biochemical, FID fluorescence; DNA fluorescent intercalator displacement; inhibition, % at 7.9 µM; actives 0.17% (n = 290,000); AID 1845, 2009; in the data active = inhibition above about 37%;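 note: 0% = vehicle and 100% = reference compound; higher means more ethidium bromide displaced from hairpin DNA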
# IMP-1 inh: IMP-1 metallo-beta-lactamase inhibitors, primary screen, biochemical, epi-absorbance readout, Pseudomonas aeruginosa enzyme; inhibition, % at 5.6 µM; purified IMP-1, nitrocefin hydrolysis, epi-absorbance fluorescence; actives 0.45% (n = 290,000); AID 1556, 2009;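 active = inhibition above the mean plus 3 SD of all compounds in the same screening run, cut at about 4.5% in these data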;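 note: 0% = IMP-1 with DMSO and 100% = DMSO wells lacking enzyme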
#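 Test system: recombinant IMP-1 enzyme, purified / Medium: HEPES buffer pH 7.1 with ZnSO4 and Brij 35 / Doses: single dose, 5.6 µM / Times: 25 °C, 15 min preincubation, 25 min reaction / Detection: Epi-absorbance via hydrolysed-nitrocefin quenching of white-plate fluorescence, 480/530 nm, EDTA stop / Evaluation: percent inhibition from optical density relative to buffer-blank wells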
# VIM-2 inhibitor: VIM-2 metallo-beta-lactamase inhibitors, primary screen, biochemical, epi-absorbance readout, Pseudomonas aeruginosa enzyme | actives 0.89% (n = 290,000) | purified VIM-2, nitrocefin hydrolysis, epi-absorbance fluorescence | AID 1527, 2009 | inhibition, % at 5.6 µM;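 active = inhibition above the mean of all tested compounds plus 3 SD, cutoff set per screening run, cut at about 7.5% in these data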;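 note: red hydrolysis product quenches plate fluorescence so inhibitors raise well fluorescence; 0% = enzyme with DMSO and 100% = DMSO without enzyme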
# UBC9 SUMO inh: inhibitors of in vitro SUMOylation cascade, primary screen, biochemical, HTRF, uHTS; HTRF SUMOylation assay, SAE1/SAE2 + UBC9; inhibition, % at 35 µM; SUMO-conjugating enzyme UBC9 (Homo sapiens), P63279; actives 0.36% (n = 290,000); in the data active = inhibition above about 50%, passing the limit was not always enough
# Target sequence (P63279 whole entry, looked up): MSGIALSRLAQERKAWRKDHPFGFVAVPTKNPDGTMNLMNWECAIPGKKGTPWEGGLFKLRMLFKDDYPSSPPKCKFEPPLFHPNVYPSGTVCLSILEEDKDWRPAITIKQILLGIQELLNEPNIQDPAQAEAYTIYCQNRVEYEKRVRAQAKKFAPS
# NS3 helicase inh: inhibitors of HCV NS3 helicase, primary screen, biochemical, Cy5 molecular beacon fluorescence | NS3 helicase DNA unwinding | inhibition, % at 10.9 µM | actives 0.56% (n = 290,000);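 active = inhibition above the mean of all tested compounds plus 3 SD, set per campaign, cut at about 35% in these data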;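 note: 0% = DMSO wells and 100% = thioflavine S control wells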
#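 assay system = NS3 helicase fragment of HCV | buffer or medium = MOPS pH 6.5, MgCl2, DTT, Tween20, BSA | timing = 60 min unwinding reaction at 25 °C after ATP addition | signal = Cy5 beacon fluorescence read at start and 1 h | read-out basis = % inhibition of unwinding | control set = low DMSO, high thioflavine S at 110 µM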
# Active calls of the source: *; . = no result shown; ! = a repeat was not active. Most compounds without a hit are left out; they make up all but 2.1% or so of the library.
SMILES,FID counter,IMP-1 inh,VIM-2 inhibitor,UBC9 SUMO inh,NS3 helicase inh
CCOC(=O)CSc1nnc2c3ccccc3n(CC)c2n1,-21,-3,7.9*,8,-1
S=c1[nH]nc(-c2ccco2)n1/N=C/c1cccc(Cl)c1,-10,-4,9.1*,7,6
Cn1c(COc2ccc([N+](=O)[O-])cc2)nnc1SCC(=O)NCC1CCCO1 (stereo not given),-7,-3,-2,0,2
N#CC(C#N)=C1NC(N)=C(C#N)C(c2ccccc2)=C1C#N,-2,23*,-2,16,10
CCCc1cc(=O)oc2cc(OCC(=O)NC3CCN(Cc4ccccc4)CC3)ccc12,13,-1,3,9,-6
CCc1[nH]nc2c1C1(CCN(C(=O)OCc3ccccc3)CC1)C(C#N)=C(N)O2,2,0,11*,14,0
O=[N+]([O-])c1ccc(C2=NN(c3ccccc3)C(c3ccco3)C2)cc1 (stereo not given),-11,6.6*,3,8,22
CN(C)c1ccc(/C=N/NC(=O)c2ccc(CN3C(=O)c4cccc5cccc3c45)cc2)cc1,-18,-1,-1,11,-12
CN1CCN(c2nc(-c3ccc(Cl)cc3)nc3ccccc23)CC1,39*,3,3,-6,-50
Cc1ccc(C(C)C)c(OCCNCCc2ccccc2)c1,32,1,-1,1,-63
COc1ccc(CCNC(=O)c2cc3c(=O)n4ccccc4nc3n(Cc3ccco3)c2=N)cc1OC,-3,-3,8.1*,17,-6
S=c1nc[nH]c2c1sc1nc(-c3ccccc3)c3c(c12)CCCC3,-14,16*,1,23,31
CCOC(=O)N1CCN(c2nc3ccc(C)cc3n3cnnc23)CC1,-13,-1,3,2,0
Cc1noc2ncnc(Sc3ccc(Br)cc3)c12,-1,-2,0,2,6
CCc1ccc(/C=C/c2c[nH]c3ccccc23)[n+](CC)c1,1,-1,-3,14,-7
O=C(Cc1ccc(-c2ccccc2)cc1)Nc1ncccc1O,-23,33*,-5,3,12
COC(=O)C1CCC(=S)N1C(=O)c1ccccc1 (stereo not given),-1,20*,1,4,6
Cc1cc(NCCN2CCCCC2)n2c(nc3ccccc32)c1C#N,5,-2,8.7*,21,1
Cc1cc2cc(C(c3nnnn3Cc3ccco3)N3CCc4ccccc43)c(=O)[nH]c2cc1C (stereo not given),-22,-3,-4,31,27
CC(C)(C)C(=O)NC(=C(Cl)Cl)P(=O)(O)O,0,0,10*,-2,-4
O=S(=O)(Nc1ccccc1N1CCCCC1)c1ccccc1,-15,-4,1,-19,-4
COc1cc2c(cc1OC)C(C)N(C(=O)c1cc(Cl)nc(Cl)c1)CC2 (stereo not given),-23,-3,-1,4,-7
Cc1cc(C)cc(Oc2coc3c(CN(C)C)c(O)ccc3c2=O)c1,4,-1,-3,51*,7
O=C(NCc1cccs1)C1CCN(S(=O)(=O)c2ccccc2F)CC1,-8,-4,-3,8,10
S=c1[nH]c2ccccc2n2cccc12,-1,-3,8.7*,11,-2
SMILES,FID counter,IMP-1 inh,VIM-2 inhibitor,UBC9 SUMO inh,NS3 helicase inh
CCOc1cc(C(=O)OCC(=O)N(C)c2ccccc2)cc(OCC)c1OCC,-39,12*,0,-5,0
CCOc1ccc(S(=O)(=O)N2CCCC(C(=O)N3CCOCC3)C2)cc1Cl (stereo not given),-33,-5,2,1,-8
CC(C)(O)c1[nH]c2ccc(C#N)cc2c1C(C)(C)O,-9,4.9*,3,19,27
COc1ccc2oc(=O)c(C(=O)NCC3CCCO3)cc2c1 (stereo not given),-4,0,-2,52*,8
O=C(Cc1ccc(Cl)cc1)Nc1ccccc1C(=O)N1CCCCC1,-24,-4,-3,-1,7
O=C(Nc1ccc2c(c1)C(=O)NC2=O)c1cc(Cl)ccc1Cl,-1,-3,1,12,-7
COC(=O)C1CCN(CCCOc2ccc(CN3CCN(c4ccc([N+](=O)[O-])cc4)CC3)cc2)CC1,47*,-2,-1,4,-34
CCOc1cc(/C=N/Nc2ccccc2Cl)ccc1OCC(=O)O,-27,3,2,-15,53*
Cc1ccc(/C=C/C2=Cc3c(sc(NC(=O)CSc4n[nH]c(N)n4)c3C#N)C(C)(C)C2)o1,-22,-1,-2,70*,45*
O=C(Cc1ccccc1)Nc1nc(=O)c2ccccc2s1,-3,0,11*,-15,0
NS(=O)(=O)c1ccc(N=Nc2c(O)c(C(=O)O)cc3ccccc23)cc1,-10,-4,-2,11,35
CCCn1nnnc1NC(=O)COc1ccc(CC)cc1,-7,-3,-3,3,-2
COC(=O)c1cc(C(=O)Nc2ccc(S(N)(=O)=O)cc2)cc([N+](=O)[O-])c1,3,-2,2,14,16
COc1cccc(CN2CC(C(=O)N(C)Cc3ccnc4ccccc34)CCC2=O)c1 (stereo not given),-25,-4,-2,-6,5
CCN(CC)CCCN(Cc1cc2cc3c(cc2[nH]c1=O)OCO3)C(=S)NCCCN(C)C,24,-2,4,18,-4
COc1ccc(CN(C)C(=O)c2cccc(NS(=O)(=O)c3ccccc3)c2)cc1F,-41,-5,-2,-6,4
O=C(O)c1cc(-c2cc3ccccc3o2)nn1-c1ccccc1,-37,0,0,23,21
c1ccc2c(Nc3ccc4c(c3)OCCO4)c3c(nc2c1)CCC3,8,-2,8.2*,23,-18
N#Cc1ccccc1Cn1c(=O)n(Cc2ccc(C(=O)NCc3ccco3)cc2)c(=O)c2sccc21,-19,7.0*,-1,11,-4
CCCc1cc(=O)oc2cc(C)cc(OC(C)C(=O)NCCCN3CCOCC3)c12 (stereo not given),5,-4,-1,20,2
CC(CCCC(C)(C)O)NC(=O)c1ccc(OC2CCN(C(=O)C3CC3)CC2)cc1 (stereo not given),-27,0,-2,8,-3
CCN1CCCC1CNc1ncnc2c1[nH]c1ccc(Cl)cc12 (stereo not given),28,2,12*,22,-31
O=C(c1ccoc1)N1CCCC(N2CCN(c3cccc(Cl)c3)CC2)C1 (stereo not given),-32,-3,-2,10,3
CCOC(=O)/C=C/C(=O)Nc1ccccc1C(=O)NC1CCCCC1,-18,-1,-2,-5,1
